Assay results: ChEMBL document CHEMBL4665625, “New pyrido[3,4-g]quinazoline derivatives as CLK1 and DYRK1A inhibitors: synthesis, biological evaluation and binding mode analysis” (Eur J Med Chem, 2019)

Tests used:
[1] = biological target: T1, Cyclin-dependent kinase 5/CDK5 activator 1 (Homo sapiens) (UniProt Q00535+Q15078); test: Inhibition of recombinant human CDK5/p25 expressed in bacteria assessed as residual activity at 10 uM using histone H1 as substrate in presence of [gamma-33P]ATP relative to control
T1 sequence (Q00535 whole entry): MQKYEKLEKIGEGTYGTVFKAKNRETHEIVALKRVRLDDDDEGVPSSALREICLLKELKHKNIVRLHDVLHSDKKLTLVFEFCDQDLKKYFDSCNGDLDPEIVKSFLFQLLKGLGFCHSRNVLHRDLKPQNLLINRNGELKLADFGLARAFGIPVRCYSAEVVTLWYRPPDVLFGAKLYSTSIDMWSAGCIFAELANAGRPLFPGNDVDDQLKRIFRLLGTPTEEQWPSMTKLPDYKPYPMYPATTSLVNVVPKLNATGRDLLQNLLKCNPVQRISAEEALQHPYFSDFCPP
T1 sequence (Q15078 99-307 partner limits assumed): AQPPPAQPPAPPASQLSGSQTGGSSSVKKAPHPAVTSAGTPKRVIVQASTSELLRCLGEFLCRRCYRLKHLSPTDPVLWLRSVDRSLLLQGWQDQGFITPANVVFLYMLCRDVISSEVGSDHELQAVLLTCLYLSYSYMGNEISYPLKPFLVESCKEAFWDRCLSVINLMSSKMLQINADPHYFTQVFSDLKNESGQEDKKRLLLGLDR
Procedure, shortened: (§1)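 Human recombinant CDK5/p25 (bacterially expressed) assayed with 0.8 μg/μl histone H1 as substrate and 15 μM [γ-33P]ATP. Residual activity versus DMSO controls, triplicate.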

[2] = biological target: Dual specificity tyrosine-phosphorylation-regulated kinase 1A (Rattus norvegicus) (UniProt Q63470); test: Inhibition of rat DYRK1A kinase domain (1 to 499 residues) expressed in bacteria assessed as residual activity at 1 uM using KKISGRLSPIMTEQ as substrate in presence of [gamma-33P]ATP relative to control
Procedure, shortened: (§2)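 Buffer: 10 mM MgCl2, 1 mM EGTA, 1 mM DTT, 25 mM Tris-HCl pH 7.5, 50 μg/ml heparin, 0.15 mg/ml BSA.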

[3] = biological target: T1, Cyclin-dependent kinase 5/CDK5 activator 1 (Homo sapiens); test: Inhibition of recombinant human CDK5/p25 expressed in bacteria assessed as residual activity at 1 uM using histone H1 as substrate in presence of [gamma-33P]ATP relative to control; procedure, shortened: as §1
[4] = biological target: T2, Glycogen synthase kinase-3 (Sus scrofa) (UniProt B2LUN4+I6LNT8); test: Inhibition of porcine brain GSK-3alpha/beta assessed as residual activity at 10 uM using YRRAAVPPSPSLSRHSSPHQSpEDEEE as substrate in presence of [gamma-33P]ATP relative to control; format: tissue-based; conditions: Sus scrofa domesticus
[5] = biological target: Dual specificity protein kinase CLK1 (Mus musculus) (UniProt P22518); test: Inhibition of recombinant mouse CLK1 expressed in bacteria assessed as residual activity at 10 uM using GRSRSRSRSRSR as substrate in presence of [gamma-33P]ATP relative to control
Dual specificity protein kinase CLK1 (Mus musculus), sequence (P22518 whole entry, looked up): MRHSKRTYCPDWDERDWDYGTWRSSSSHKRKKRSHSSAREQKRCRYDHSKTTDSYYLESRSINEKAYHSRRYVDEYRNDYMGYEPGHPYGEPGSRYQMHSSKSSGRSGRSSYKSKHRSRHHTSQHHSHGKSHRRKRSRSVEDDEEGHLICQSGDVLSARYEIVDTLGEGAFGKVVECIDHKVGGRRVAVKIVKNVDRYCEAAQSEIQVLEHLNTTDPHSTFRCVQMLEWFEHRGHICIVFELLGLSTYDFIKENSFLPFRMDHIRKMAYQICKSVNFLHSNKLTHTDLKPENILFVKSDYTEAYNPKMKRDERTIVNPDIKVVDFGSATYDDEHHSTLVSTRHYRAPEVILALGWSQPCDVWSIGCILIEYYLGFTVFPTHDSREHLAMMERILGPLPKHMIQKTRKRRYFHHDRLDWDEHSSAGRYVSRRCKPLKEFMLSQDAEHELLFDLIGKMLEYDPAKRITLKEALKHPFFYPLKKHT

Sus scrofa domesticus [6] = species on record: Sus scrofa domesticus; test: Inhibition of porcine brain CK1delta/epsilon assessed as residual activity at 1 uM using RRKHAAIGSpAYSITA as substrate in presence of [gamma-33P]ATP relative to control; format: tissue-based
[7] = biological target: T3, Dual specificity tyrosine-phosphorylation-regulated kinase 1A (Rattus norvegicus, UniProt Q63470); test: Inhibition of rat DYRK1A kinase domain (1 to 499 residues) expressed in bacteria using KKISGRLSPIMTEQ as substrate in presence of [gamma-33P]ATP; procedure, shortened: as §2
[8] = biological target: Dual specificity tyrosine-phosphorylation-regulated kinase 1A (Rattus norvegicus) (UniProt Q63470); test: Inhibition of rat DYRK1A kinase domain (1 to 499 residues) expressed in bacteria assessed as residual activity at 10 uM using KKISGRLSPIMTEQ as substrate in presence of [gamma-33P]ATP relative to control; procedure, shortened: as §2
[9] = biological target: T4, Dual specificity protein kinase CLK1 (Mus musculus, UniProt P22518); test: Inhibition of recombinant mouse CLK1 expressed in bacteria using GRSRSRSRSRSR as substrate in presence of [gamma-33P]ATP
T4 sequence (P22518 whole entry): as the sequence (P22518 whole entry, looked up) above

Sus scrofa domesticus [10] = species on record: Sus scrofa domesticus; test: Inhibition of porcine brain CK1delta/epsilon assessed as residual activity at 10 uM using RRKHAAIGSpAYSITA as substrate in presence of [gamma-33P]ATP relative to control; format: tissue-based
[11] = biological target: Dual specificity protein kinase CLK1 (Mus musculus) (UniProt P22518); test: Inhibition of recombinant mouse CLK1 expressed in bacteria assessed as residual activity at 1 uM using GRSRSRSRSRSR as substrate in presence of [gamma-33P]ATP relative to control
[12] = biological target: T2, Glycogen synthase kinase-3 (Sus scrofa); test: Inhibition of porcine brain GSK-3alpha/beta assessed as residual activity at 1 uM using YRRAAVPPSPSLSRHSSPHQSpEDEEE as substrate in presence of [gamma-33P]ATP relative to control; format: tissue-based; conditions: Sus scrofa domesticus
Procedure, shortened: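 Affinity-purified porcine brain GSK-3α/β with 0.01 µg/µl GS-1 peptide (phosphoserine-primed) as substrate and 15 µM [γ-33P]ATP. Buffer was 25 mM Tris-HCl pH 7.5, 10 mM MgCl2, 1 mM EGTA, 1 mM DTT, 50 µg/ml heparin and 0.15 mg/ml BSA. Radioactive incorporation was compared with DMSO-dilution controls, in triplicate.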

MDA-MB-231 = test: Antiproliferative activity against human MDA-MB-231 cells assessed as cell viability at 2 uM after 48 hrs by CellTiter96 AQueous assay relative to control; format: functional; conditions: read-out: Activity
Procedure, shortened: (§3)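 Cells grown in McCoy's 5a (HCT116), DMEM (SH-SY5Y, MDA-MB231, U-2 OS) or DMEM:F12 (hTERT-RPE1), each with 10% fetal calf serum, 2 mM L-glutamine, penicillin/streptomycin. Exposed to compound at 2 μM for 48 h; viability read by CellTiter96 AQueous per manufacturer, as % of DMSO-treated cells. Triplicate, mean ± SD; staurosporine as positive control.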

[13] = Antiproliferative activity against hTERT-RPE1 cells assessed as cell viability at 2 uM after 48 hrs by CellTiter96 AQueous assay relative to control; format: cell-based, TERT-RPE1; conditions: human, read-out: Activity; procedure, shortened: as §3
U2OS = test: Antiproliferative activity against human U2OS cells assessed as cell viability at 2 uM after 48 hrs by CellTiter96 AQueous assay relative to control; format: functional; conditions: read-out: Activity; procedure, shortened: as §3
SH-SY5Y = test: Antiproliferative activity against human SH-SY5Y cells assessed as cell viability at 2 uM after 48 hrs by CellTiter96 AQueous assay relative to control; format: functional; conditions: read-out: Activity; procedure, shortened: as §3
HCT-116 = test: Antiproliferative activity against human HCT116 cells assessed as cell viability at 2 uM after 48 hrs by CellTiter96 AQueous assay relative to control; format: functional; conditions: read-out: Activity; procedure, shortened: as §3
[14] = biological target: T3, Dual specificity tyrosine-phosphorylation-regulated kinase 1A; test: Inhibition of rat DYRK1A kinase domain (1 to 499 residues) expressed in bacteria using KKISGRLSPIMTEQ as substrate measured after 30 mins in presence of ATP by ADP-Glo kinase assay
Procedure, shortened: (§4)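 ADP-Glo luminescent kinase assay at 10 μM ATP, 30 min reaction at 30 °C; luminescence read as relative light units to derive IC50.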

[15] = biological target: T4, Dual specificity protein kinase CLK1; test: Inhibition of recombinant mouse CLK1 expressed in bacteria using GRSRSRSRSRSR as substrate measured after 30 mins in presence of ATP by ADP-Glo kinase assay; procedure, shortened: as §4
[16] = Selectivity index, ratio of IC50 for recombinant mouse CLK1 expressed in bacteria to IC50 for rat DYRK1A kinase domain (1 to 499 residues) expressed in bacteria

Row | SMILES | Activity [1] | Activity [2] | Activity [3] | Activity [4] | Activity [5] | Activity (Sus scrofa domesticus [6]) | IC50 [7] | Activity [8] | IC50 [9] | Activity (Sus scrofa domesticus [10]) | Activity [11] | Activity [12] | viability at 2 µM (MDA-MB-231) | viability at 48 h, 2 µM [13] | viability at 2 µM (U2OS) | viability at 2 µM (SH-SY5Y) | viability at 2 µM (HCT-116) | IC50 [14] | IC50 [15] | Ratio IC50 [16]
1 | CCN(CC)CCCNc1ncc2cc3cnccc3c(N)c2n1 | 20% | 24% | 68% | 22% | 2% | 68% | 80 nM | 2% | 160 nM | 45% | 21% | 61% |  |  |  |  |  |  |  | 
2 | CN1CCN(CCNc2ncc3cc4cnccc4c(N)c3n2)CC1 | 55% | 19% | 88% | 22% | 4% | 100% | 120 nM | 2% | 210 nM | 70% | 21% | 44% | 21.7% | 19.4% | 13% | 62% | 6.1% |  |  | 
3 | Nc1c2ccncc2cc2cnc(NCCN3CCOCC3)nc12 | 10% | 17% | 52% | 24% | 4% | 77% |  | 1% |  | 34% | 27% | 76% |  |  |  |  |  | 197 nM |  | 
4 | CNc1ncc2cc3cnccc3c(N)c2n1 | 3% | 27% | 33% | 40% | 1% | 85% |  | 1% |  | 60% | 9% | 79% |  |  |  |  |  |  | 274 nM | 
5 | CN(C)CCCNc1ncc2cc3cnccc3c(N)c2n1 | 34% | 17% | 77% | 10% | 1% | 96% | 120 nM | 1% | 120 nM | 61% | 14% | 36% | 0.4% | 0% | 0% | 0% | 0% |  |  | 
6 | CN1CCN(CCCNc2ncc3cc4cnccc4c(N)c3n2)CC1 | 15% | 4% | 49% | 4% | 6% | 61% | 20 nM | 1% | 117 nM | 30% | 8% | 35% | 3.6% | 0% | 0.1% | 0.1% | 0% |  |  | 5.9
7 | Nc1c2ccncc2cc2cnc(NCCCN3CCOCC3)nc12 | 23% | 5% | 67% | 6% | 4% | 53% | 23 nM | 6% | 290 nM | 24% | 20% | 41% | 15% | 0% | 6.4% | 3.6% | 0.8% |  |  | 12.6
8 | O=[N+]([O-])c1c2ccncc2cc2cnc(NCCCN3CCOCC3)nc12 | 60% | 68% | 100% | 15% | 3% | 100% |  | 10% | 120 nM | 38% | 14% | 76% | 39% | 31% | 27% | 54% | 16.8% |  |  | 
9 | Nc1c2ccncc2cc2cnc(NCCCN3CCCC3)nc12 | 44% | 25% | 86% | 23% | 4% | 69% | 90 nM | 1% |  | 23% | 26% | 50% | 22% | 52% | 33% | 92.2% | 21% |  |  | 
